Legend:
[1] = biological target: T1, Somatostatin receptor type 3 (Homo sapiens, UniProt P32745); experiment: Inhibitory concentration required for somatostatin 3 receptor in radioligand binding assay ([125I]Tyr11-SRIF)
In short: (§1)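 IC50 values were determined by displacement of [125I]-Tyr11-SRIF on membranes from CHO-K1 cells expressing the relevant human sst subtype. Unlabelled SRIF defined nonspecific binding. Bound ligand was separated by rapid filtration on glass-fibre filters pre-soaked in 0.5% PEI. Filters were washed three times with 50 mM Tris-HCl pH 7.4 containing 5 mg/mL BSA and gamma counted.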

[2] = biological target: T1, Somatostatin receptor type 3; experiment: Inhibition of somatostatin binding to sst3 receptor at 1 uM in radioligand binding assay ([125I]Tyr11-SRIF) in membranes from CHO-K1 cells; type: cell membranes
In short: (§2)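 Competitive binding against [125I]-Tyr11-SRIF on membranes from CHO-K1 cells expressing human sst1–sst5, with each test compound at a single concentration. Nonspecific binding was defined with unlabelled SRIF. Incubations were stopped by rapid filtration through 0.5% PEI-soaked glass-fibre filters, then three washes in 50 mM Tris-HCl pH 7.4 with 5 mg/mL BSA. Filter radioactivity was gamma counted.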

[3] = biological target: T2, Somatostatin receptor type 4 (Homo sapiens, UniProt P31391); experiment: Inhibition of somatostatin binding to sst4 receptor at 1 uM in radioligand binding assay ([125I]Tyr11-SRIF) in membranes from CHO-K1 cells; type: cell membranes; in short: as §2
T2 sequence (P31391 whole entry): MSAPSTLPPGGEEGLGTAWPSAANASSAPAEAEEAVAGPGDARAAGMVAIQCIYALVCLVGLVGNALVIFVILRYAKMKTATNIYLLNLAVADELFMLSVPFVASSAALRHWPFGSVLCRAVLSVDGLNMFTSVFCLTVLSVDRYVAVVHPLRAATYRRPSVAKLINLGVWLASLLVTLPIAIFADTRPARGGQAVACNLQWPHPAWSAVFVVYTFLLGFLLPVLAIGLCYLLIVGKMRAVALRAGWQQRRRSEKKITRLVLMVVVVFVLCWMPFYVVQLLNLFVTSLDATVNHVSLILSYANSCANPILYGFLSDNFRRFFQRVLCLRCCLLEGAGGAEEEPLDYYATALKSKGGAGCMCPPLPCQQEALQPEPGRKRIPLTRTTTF

[4] = biological target: T3, Somatostatin receptor type 5 (Homo sapiens, UniProt P35346); experiment: Inhibition of somatostatin binding to sst5 receptor at 1 uM in radioligand binding assay ([125I]Tyr11-SRIF) in membranes from CHO-K1 cells; type: cell membranes; in short: as §2
T3 sequence (P35346 whole entry): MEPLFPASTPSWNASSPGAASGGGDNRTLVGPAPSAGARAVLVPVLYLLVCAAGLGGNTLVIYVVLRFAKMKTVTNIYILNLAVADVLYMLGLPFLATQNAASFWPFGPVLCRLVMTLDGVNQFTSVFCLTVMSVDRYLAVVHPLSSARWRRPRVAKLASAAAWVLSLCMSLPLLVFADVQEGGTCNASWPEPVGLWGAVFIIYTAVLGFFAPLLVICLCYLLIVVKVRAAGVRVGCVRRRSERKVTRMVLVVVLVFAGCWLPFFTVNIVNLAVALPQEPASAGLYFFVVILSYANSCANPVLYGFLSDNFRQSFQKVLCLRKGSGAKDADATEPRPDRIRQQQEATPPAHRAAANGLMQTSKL

[5] = biological target: T4, Somatostatin receptor type 2 (Homo sapiens, UniProt P30874); experiment: Inhibition of somatostatin binding to sst2 receptor at 1 uM in radioligand binding assay ([125I]Tyr11-SRIF) in membranes from CHO-K1 cells; type: cell membranes; in short: as §2
T4 sequence (P30874 whole entry): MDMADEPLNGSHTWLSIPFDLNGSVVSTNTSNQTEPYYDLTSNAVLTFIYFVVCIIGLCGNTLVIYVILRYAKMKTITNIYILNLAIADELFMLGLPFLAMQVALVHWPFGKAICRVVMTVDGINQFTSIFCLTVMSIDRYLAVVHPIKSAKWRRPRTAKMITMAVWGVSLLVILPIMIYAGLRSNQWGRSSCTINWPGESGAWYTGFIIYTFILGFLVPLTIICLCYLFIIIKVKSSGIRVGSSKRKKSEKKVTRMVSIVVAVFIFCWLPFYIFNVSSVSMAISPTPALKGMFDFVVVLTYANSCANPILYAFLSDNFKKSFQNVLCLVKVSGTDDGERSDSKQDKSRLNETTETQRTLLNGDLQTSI

[6] = biological target: T2, Somatostatin receptor type 4; experiment: Inhibitory concentration required for somatostatin 4 receptor in radioligand binding assay ([125I]Tyr11-SRIF); in short: as §1
[7] = biological target: T5, Somatostatin receptor type 1 (Homo sapiens, UniProt P30872); experiment: Inhibition of somatostatin binding to sst1 receptor at 1 uM in radioligand binding assay ([125I]Tyr11-SRIF) in membranes from CHO-K1 cells; type: cell membranes; in short: as §2
T5 sequence (P30872 whole entry): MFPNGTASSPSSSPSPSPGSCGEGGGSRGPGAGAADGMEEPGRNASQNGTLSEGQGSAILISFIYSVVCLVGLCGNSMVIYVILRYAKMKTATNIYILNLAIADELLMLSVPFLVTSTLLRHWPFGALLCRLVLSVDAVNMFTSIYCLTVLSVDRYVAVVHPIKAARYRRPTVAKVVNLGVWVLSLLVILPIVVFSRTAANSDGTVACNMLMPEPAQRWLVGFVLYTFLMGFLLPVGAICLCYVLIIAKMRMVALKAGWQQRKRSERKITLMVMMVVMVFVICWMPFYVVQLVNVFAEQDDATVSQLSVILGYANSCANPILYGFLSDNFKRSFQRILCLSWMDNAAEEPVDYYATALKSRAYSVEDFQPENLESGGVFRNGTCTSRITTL

[8] = biological target: T3, Somatostatin receptor type 5; experiment: Inhibitory concentration required for somatostatin 5 receptor in radioligand binding assay ([125I]-Tyr11-SRIF); in short: as §1
[9] = biological target: T5, Somatostatin receptor type 1; experiment: Inhibitory concentration required for somatostatin 1 receptor in radioligand binding assay ([125I]Tyr11-SRIF); in short: as §1
[10] = biological target: T4, Somatostatin receptor type 2; experiment: Inhibitory concentration required for somatostatin 2 receptor in radioligand binding assay ([125I]Tyr11-SRIF); in short: as §1

T1 sequence (P32745 whole entry): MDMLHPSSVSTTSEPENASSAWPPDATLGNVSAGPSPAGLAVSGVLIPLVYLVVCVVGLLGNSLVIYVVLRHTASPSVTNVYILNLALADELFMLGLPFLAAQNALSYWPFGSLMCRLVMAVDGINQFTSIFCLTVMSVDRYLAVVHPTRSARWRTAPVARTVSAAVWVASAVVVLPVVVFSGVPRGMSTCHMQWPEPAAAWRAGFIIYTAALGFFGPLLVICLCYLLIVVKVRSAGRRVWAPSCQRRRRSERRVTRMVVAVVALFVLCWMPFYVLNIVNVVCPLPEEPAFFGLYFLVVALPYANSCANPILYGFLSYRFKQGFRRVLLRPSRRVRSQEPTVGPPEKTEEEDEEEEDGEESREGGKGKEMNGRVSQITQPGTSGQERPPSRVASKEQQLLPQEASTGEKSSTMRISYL

Compound	IC50 [1] [µM]	inhibition [2] [%]	inhibition [3] [%]	inhibition [4] [%]	inhibition [5] [%]	IC50 [6] [µM]	inhibition [7] [%]	IC50 [8] [µM]	IC50 [9] [µM]	IC50 [10] [µM]
NCCCC1CCCN2C(=O)[C@@H](Cc3c[nH]c4ccccc34)SCCN(Cc3cccc4ccccc34)C(=O)C12 (stereo not given in full)	1.26	44	99	89	74	0.041	64	0.041	0.407	0.275
NCC[C@H]1C[C@@H]2C(=O)N(Cc3cccc4ccccc34)CCS[C@H](Cc3c[nH]c4ccccc34)C(=O)N2C1	–	16	17	50	20	–	28	–	–	–
NCCCC[C@H]1NC(=O)[C@@H](Cc2c[nH]c3ccccc23)SCCN(Cc2cccc3ccccc23)C1=O	3.09	42	43	99	33	1.05	64	0.087	0.501	1.59
NCC[C@@H]1C[C@@H]2C(=O)N(Cc3cccc4ccccc34)CCS[C@H](Cc3c[nH]c4ccccc34)C(=O)N2C1	–	19	12	56	7	–	13	–	–	–
NCCCC[C@H]1NC(=O)[C@@H](Cc2c[nH]c3ccccc23)Sc2ccccc2CN(Cc2cccc3ccccc23)C1=O	–	13	41	64	7	–	36	–	–	–
